ChEMBL document CHEMBL1157634, “Differential binding of phenothiazine urea derivatives to wild-type human cholinesterases and butyrylcholinesterase mutants” (Bioorg Med Chem, 2010)
Activity calls are given as the source filed them. The rule behind the calls is not given here.

What was measured:
Cholinesterase [1] = molecular target: T1, Cholinesterase (Homo sapiens, UniProt P06276); experiment: Inhibition of human plasma BuChE by modified Ellman's spectrophotometric method; assay type: cell-free
T1 sequence (P06276 whole entry): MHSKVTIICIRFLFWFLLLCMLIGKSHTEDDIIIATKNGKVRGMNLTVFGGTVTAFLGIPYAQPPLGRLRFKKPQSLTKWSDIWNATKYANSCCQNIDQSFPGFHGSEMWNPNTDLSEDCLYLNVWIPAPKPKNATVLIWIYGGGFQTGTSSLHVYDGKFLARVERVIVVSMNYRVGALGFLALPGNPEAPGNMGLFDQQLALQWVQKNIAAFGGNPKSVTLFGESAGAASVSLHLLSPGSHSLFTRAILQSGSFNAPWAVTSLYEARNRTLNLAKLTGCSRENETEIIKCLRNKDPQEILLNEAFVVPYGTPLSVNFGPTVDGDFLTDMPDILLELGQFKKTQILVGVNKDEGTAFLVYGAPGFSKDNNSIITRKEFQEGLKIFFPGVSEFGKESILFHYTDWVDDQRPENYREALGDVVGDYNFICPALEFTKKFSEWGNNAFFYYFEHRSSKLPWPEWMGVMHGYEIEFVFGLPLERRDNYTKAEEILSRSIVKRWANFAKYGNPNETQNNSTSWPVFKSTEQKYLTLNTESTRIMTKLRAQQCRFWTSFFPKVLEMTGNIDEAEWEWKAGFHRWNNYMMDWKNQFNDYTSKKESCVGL
How it was run: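 Purified human plasma BuChE (~0.05 units in 0.1% gelatin) in DTNB buffer at pH 8.0, 23 °C, read at 412 nm. Inhibitors first screened in 1:10 serial dilutions in 50% acetonitrile. Lineweaver–Burk plots used butyrylthiocholine 3 × 10^-5–1.6 × 10^-4 M without inhibitor and at two inhibitor concentrations. Ki taken as the x-intercept of the slope replot. Runs generally at least in triplicate and averaged.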

Acetylcholinesterase [2] = molecular target: T2, Acetylcholinesterase (Homo sapiens, UniProt P22303); experiment: Inhibition of human recombinant AChE by modified Ellman's spectrophotometric method
T2 sequence (P22303 whole entry): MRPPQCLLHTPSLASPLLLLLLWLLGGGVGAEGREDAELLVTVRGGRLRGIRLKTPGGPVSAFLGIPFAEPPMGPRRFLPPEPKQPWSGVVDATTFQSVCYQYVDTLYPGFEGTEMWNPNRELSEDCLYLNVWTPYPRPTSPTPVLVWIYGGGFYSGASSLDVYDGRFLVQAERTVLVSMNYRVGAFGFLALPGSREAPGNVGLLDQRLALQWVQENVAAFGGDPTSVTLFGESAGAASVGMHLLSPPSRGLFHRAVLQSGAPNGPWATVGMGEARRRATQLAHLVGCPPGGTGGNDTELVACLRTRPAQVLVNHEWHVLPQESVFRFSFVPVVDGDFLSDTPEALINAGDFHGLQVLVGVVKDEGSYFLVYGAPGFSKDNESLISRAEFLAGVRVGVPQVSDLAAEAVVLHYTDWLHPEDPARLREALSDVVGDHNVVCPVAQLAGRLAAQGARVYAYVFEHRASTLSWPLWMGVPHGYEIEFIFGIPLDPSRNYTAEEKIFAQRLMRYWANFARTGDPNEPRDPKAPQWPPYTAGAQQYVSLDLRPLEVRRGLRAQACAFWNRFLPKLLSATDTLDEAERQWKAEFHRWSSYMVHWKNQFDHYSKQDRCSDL

Homo sapiens [3] = species: Homo sapiens; experiment: Inhibition of human BuChE D70G mutant at 50 nM by modified Ellman's spectrophotometric method
How it was run: (§1)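 Recombinant human BuChE mutants (D70G, F329A, Y332A), with wild-type BuChE for comparison, tested by modified Ellman assay. Buffered DTNB (usually pH 8.0), 23 °C, single butyrylthiocholine concentration of 1.6 × 10^-4 M final. Inhibitor added in 50% aqueous acetonitrile (final 1.67% v/v). Rate read at 412 nm every 5 s for 1 min.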

Homo sapiens [4] = species: Homo sapiens; experiment: Inhibition of human BuChE Y332A mutant assessed as residual activity at 500 nM by modified Ellman's spectrophotometric method relative to control; how it was run: as §1
Homo sapiens [5] = species: Homo sapiens; experiment: Inhibition of human BuChE F329A mutant at 500 nM by modified Ellman's spectrophotometric method; how it was run: as §1
Acetylcholinesterase [6] = molecular target: T2, Acetylcholinesterase; experiment: Inhibition of human AChE at 1.8 uM by Michaelis-Menten analysis in presence of 10 mM acetylthiocholine as substrate
How it was run: (§2)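 Purified recombinant human AChE (~0.03 units in 0.1% aqueous gelatin) in buffered DTNB (usually pH 8.0) at 23 °C. Fixed enzyme and inhibitor concentrations across acetylthiocholine 0.039–40 mM. Inhibitor added in 50% aqueous acetonitrile (final 1.67% v/v). Hydrolysis rate (ΔA/min) read at 412 nm every 5 s for 1 min. Michaelis–Menten plots of rate versus substrate concentration.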

Acetylcholinesterase [7] = molecular target: T2, Acetylcholinesterase; experiment: Inhibition of human AChE at 1.8 uM by Michaelis-Menten analysis in presence of 20 mM acetylthiocholine as substrate; how it was run: as §2
Cholinesterase [8] = molecular target: T1, Cholinesterase; conditions: 50 nM
Cholinesterase [9] = molecular target: T1, Cholinesterase; conditions: 500 nM
Cholinesterase [10] = molecular target: T1, Cholinesterase; conditions: 1.8 uM
Cholinesterase [11] = molecular target: T1, Cholinesterase; conditions: 1.8 uM; remark: listed apart in the source

SMILES	Ki (Cholinesterase [1]) [µM]	Ki (Acetylcholinesterase [2])	further results
CCCCNC(=O)N1c2ccccc2Sc2ccccc21	24.7	Not Active	
O=C(NC1CCCCC1)N1c2ccccc2Sc2ccccc21	2.81	Not Active	
COc1ccc(NC(=O)N2c3ccccc3Sc3ccccc32)cc1	9.63	Not Active	
CCN(CC)C(=O)N1c2ccccc2Sc2ccccc21	1.05	Not Active	
O=C(NCCN1CCCC1)N1c2ccccc2Sc2ccccc21	0.21		Ki (Acetylcholinesterase [2]; read-out: Ki): 29.4 µM
NC(=O)N1c2ccccc2Sc2ccccc21	90.8		Ki (Acetylcholinesterase [2]; read-out: Ki): 89.3 µM
O=C(NC12CC3CC(CC(C3)C1)C2)N1c2ccccc2Sc2ccccc21	0.35	Not Active	
Cc1ccc(NC(=O)N2c3ccccc3Sc3ccccc32)cc1	12.1	Not Active	
O=C(NCCN1CCOCC1)N1c2ccccc2Sc2ccccc21	6.91	Not Active	
Cc1ccccc1NC(=O)N1c2ccccc2Sc2ccccc21	0.71	Not Active	
CC(C)(C)NC(=O)N1c2ccccc2Sc2ccccc21	10.6	Not Active	
CC(C)N(CCNC(=O)N1c2ccccc2Sc2ccccc21)C(C)C	0.009		Ki (Acetylcholinesterase [2]; read-out: Ki): 0.81 µM; inhibition (Homo sapiens [3]): inactive; Activity (Homo sapiens [4]): 50%; inhibition (Homo sapiens [5]): Active; inhibition (Acetylcholinesterase [6]): Active; inhibition (Acetylcholinesterase [7]): inactive; inhibition (Cholinesterase [8]): 50%; inhibition (Cholinesterase [9]): Active; inhibition (Cholinesterase [10]): Active; inhibition (Cholinesterase [11]): inactive
CNC(=O)N1c2ccccc2Sc2ccccc21	18.3		Ki (Acetylcholinesterase [2]; read-out: Ki): 9.36 µM
O=C(N1CCCCC1)N1c2ccccc2Sc2ccccc21	1.56	Not Active	
CN1CCN(C(=O)N2c3ccccc3Sc3ccccc32)CC1	17.1	Not Active	
O=C(Nc1ccccc1)N1c2ccccc2Sc2ccccc21	0.31	Not Active	
CN(C)C(=O)N1c2ccccc2Sc2ccccc21	9.2		Ki (Acetylcholinesterase [2]; read-out: Ki): 400 µM
CC(C)N(C(=O)N1c2ccccc2Sc2ccccc21)C(C)C	0.18	Not Active	
O=C(NC1CCCC1)N1c2ccccc2Sc2ccccc21	2.99	Not Active	

SMILES	Ki (Cholinesterase [1]) [µM]	Ki (Acetylcholinesterase [2])	further results
O=C(NCc1cccc2ccccc12)N1c2ccccc2Sc2ccccc21	0.15	Not Active	
O=C(NCCN1CCCCC1)N1c2ccccc2Sc2ccccc21	0.02		Ki (Acetylcholinesterase [2]; read-out: Ki): 0.62 µM
O=C(NC1CCC1)N1c2ccccc2Sc2ccccc21	10	Not Active	
O=C(NCCc1ccccc1)N1c2ccccc2Sc2ccccc21	0.19	Not Active	
O=C(NCc1ccccc1)N1c2ccccc2Sc2ccccc21	4.45	Not Active	
O=C(N1CCOCC1)N1c2ccccc2Sc2ccccc21	7.1	Not Active	
CCN(CC)CCNC(=O)N1c2ccccc2Sc2ccccc21	0.51		Ki (Acetylcholinesterase [2]; read-out: Ki): 16.3 µM
CN(CCCNC(=O)N1c2ccccc2Sc2ccccc21)c1ccccc1	0.25	Not Active	
O=C(Nc1ccc(Cl)cc1)N1c2ccccc2Sc2ccccc21	4.69	Not Active	
COCCNC(=O)N1c2ccccc2Sc2ccccc21	29.1	Not Active	
CCNC(=O)N1c2ccccc2Sc2ccccc21	35		Ki (Acetylcholinesterase [2]; read-out: Ki): 1450 µM
O=C(N1CCCC1)N1c2ccccc2Sc2ccccc21	0.56	Not Active	
O=C(NCCCN1CCOCC1)N1c2ccccc2Sc2ccccc21	7.86	Not Active	
CCCNC(=O)N1c2ccccc2Sc2ccccc21	20.5	Not Active	
O=C(NC1CC1)N1c2ccccc2Sc2ccccc21	42.5	Not Active	
CC(C)NC(=O)N1c2ccccc2Sc2ccccc21	3.41		Ki (Acetylcholinesterase [2]; read-out: Ki): 691 µM
CCCN(CCC)C(=O)N1c2ccccc2Sc2ccccc21	0.43	Not Active	
CC(C)(C)CNC(=O)N1c2ccccc2Sc2ccccc21	2.66	Not Active	
